From publication PMC8873552 (Chemical Science, 2021)

Key:
[1] = tested on: A549 cell xenograft-bearing nude mice; assay: Intratumor therapy of xenograft mice; assay type: in vivo, mouse; details: intratumoral, 120 nmol
In short: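 Nude mice bearing A549 xenografts received intratumoral injections once daily for 12 days. Comparison groups were vehicle, the azide control, the phenyl-azide conjugate and free drug. Tumour growth, body weight and survival were monitored.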

[2] = tested on: A549 cell xenograft-bearing nude mice; assay: Intravenous therapy of xenograft mice; assay type: in vivo, mouse; details: 240 nmol; for survival: every three days for ten days; for tumor growth: every three days for ten days (four injections)
In short: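 Nude mice bearing A549 xenografts were injected intravenously every three days over ten days, four injections in total, at twice the intratumoral concentration. Comparison groups matched the intratumoral study. Tumour growth and body weight were monitored.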

[3] = Reaction kinetics of acrolein–azide 1,3-dipolar cycloaddition; assay type: physicochemical
[4] = In vivo drug release analysis; set-up: species or system mouse; details: two hours after intratumoral administration
In short: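 A549 xenograft-bearing nude mice were dosed intratumorally. Two hours later, tumour and urine extracts were analysed by RP-HPLC for intact prodrug and free drug.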

Compound: Cc1cc(C(C)C)c(N=[N+]=[N-])c(C(C)C)c1 [Compound 9, 4-methyl-2,6-diisopropyl-phenyl azide]
- survival ([1]; every day for 12 days): survived less than twelve days after treatment
- tumor growth ([1]; every day for 12 days): does not retard the tumor growth
- tumor size ([1]; in two weeks): 900 mm^3
- tumor size ([2]; by two weeks): 800 mm^3
- survival [2]: survived less than three weeks after treatment
- tumor growth [2]: does not have any effect

Compound: CC(C)c1cccc(C(C)C)c1N=[N+]=[N-] [Compound 1d, 2,6-diisopropylphenyl azide]
- second-order rate constant (k), formation of 4-formyl-1,2,3-triazole 4d ([3]; formation of 4d): 0.00095 M⁻¹ s⁻¹
- second-order rate constant (k), reaction with acrolein to give heterocycle 6 ([3]; formation of heterocycle 6): 0.00633 M⁻¹ s⁻¹
- rate ratio, formation of heterocycle 6 versus 4-formyl-1,2,3-triazole 4d ([3]; times faster): 6.6 times
- rate constant ratio, 1d to heterocycle 6 versus 1a to triazoline 3a ([3]; times higher): 9.7 times

Compound: [N-]=[N+]=Nc1ccccc1 [Compound 1a, phenyl azide]
- second-order rate constant (k), reaction with acrolein to give triazoline 3a ([3]; formation of triazoline 3a): 0.00065 M⁻¹ s⁻¹

Compound: CO[C@@]12[C@H](COC(N)=O)C3=C(C(=O)C(C)=C(N)C3=O)N1C[C@@H]1N[C@@H]12 [MMC, mitomycin C]
- body weight ([1]; every day for 12 days): more body weight loss
- survival ([1]; every day for 12 days): survived less than five days after treatment
- tumor growth ([1]; every day for 12 days): significantly inhibits tumor growth
- inflammation and ADRs ([1]; post-treatment day 4): inflammation on the whole body
- body weight ([2]; every three days): the body weight loss was very drastic
- survival [2]: could not survive before the fourth injection
- tumor growth [2]: significantly inhibited tumor growth
- inflammation ([2]; tenth day of treatment): inflammation in the tail area
- compound detected in tumor extract [4]: the free drug could not be detected from the tumor
- compound detected in urine extract [4]: the secreted MMC drug was present in the urine
